In brackets after ≈: the same amount, converted by molar mass. Activity calls are given as the source filed them. The rule behind the calls is not given here.
Columns and labels:
SF-295 = assay: Cytotoxicity against human SF295 cells after 72 hrs by MTT assay; assay type: functional, cell-based; settings: SF-295, 72 h
How it was run: (§1)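 Cell lines obtained from NCI, kept in RPMI 1640 with 10% FBS, 2 mM glutamine and penicillin/streptomycin at 37 °C, 5% CO2. Seeding: HL-60 0.3 × 10⁶, SF295 0.6 × 10⁵, MDA-MB435 0.1 × 10⁶ cells/mL. Compounds were added 24 h after seeding at 0.39–25.00 in 0.1% DMSO and left for 72 h. MTT at 0.5 mg/mL was added for 3 h, formazan dissolved in DMSO, absorbance read at 595 nm. IC50 by non-linear regression, triplicate, two independent experiments. Doxorubicin served as positive control.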

HL-60 [1] = assay: Induction of apoptosis in human HL60 cells assessed as reduction of cells in intact membrane at 6 ug/ml by AO/BE staining; assay type: functional, cell-based
HL-60 [2] = assay: Induction of apoptosis in human HL60 cells assessed as reduction in viable cells after 24 hrs; assay type: functional, cell-based
How it was run: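 HL-60 cells were exposed for 24 h. Cells were stained with acridine orange and ethidium bromide (each 100 in PBS) and examined by fluorescence microscopy, 300 cells counted per point. Vehicle was 0.1% DMSO; doxorubicin was the positive control. Three independent experiments in triplicate, ANOVA with Newman-Keuls test.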

HL-60 [3] = assay: Induction of apoptosis in human HL60 cells assessed as increase in DNA strand breaks after 12 hrs by Comet assay; assay type: functional, cell-based
How it was run: (§2)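 Alkaline comet assay on HL-60 cells exposed for 3, 6, 12 or 24 h. Lysis at pH 10, 4 °C, at least 1 h. Unwinding for 20 min in 300 mM NaOH/1 mM EDTA (pH >13), then electrophoresis at 0.81 V/cm for 20 min, 4 °C. Tail classes 0–4 were scored visually on 300 cells and converted to a damage index of 0–400. Vehicle was 0.1% DMSO.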

HL-60 [4] = assay: Cytotoxicity against human HL60 cells after 72 hrs by MTT assay; assay type: functional, cell-based; settings: HL-60, 72 h; how it was run: as §1
HL-60 [5] = assay: Cytotoxicity against human HL60 cells assessed as cell viability by BrdU incorporation assay; assay type: functional, cell-based
How it was run: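 HL-60 cells at 0.3 × 10⁶ cells/mL were treated for 24 h, with BrdU added for the final 3 h. Cytospin slides were stained by peroxidase immunocytochemistry with diaminobenzidine and haematoxylin counterstain. Two hundred cells per sample were scored for % BrdU-positive. Vehicle was 0.1% DMSO and the positive control doxorubicin. Mean ± S.E.M. from three independent experiments in triplicate.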

MDA-MB-435 = assay: Cytotoxicity against human MDA-MB-435 cells after 72 hrs by MTT assay; assay type: functional, cell-based; settings: MDA-MB-435, 72 h; how it was run: as §1
PBMC = assay: Cytotoxicity against human PBMC after 72 hrs by Alamar blue assay; assay type: cell-based
How it was run: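 PBMC were isolated from heparinized blood of healthy donors on Histopaque-1077 and cultured in RPMI 1640 with 20% FBS plus 2% phytohaemagglutinin. Compounds were added after 24 h at 0.39–25.00 in 0.1% DMSO for 72 h. Alamar Blue was added 24 h before the end. Absorbance at 570 and 595 nm was converted to % reduced. IC50 by non-linear regression, triplicate, two independent experiments.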

HL-60 [6] = assay: Induction of apoptosis in human HL60 cells assessed as reduction of cells in intact membrane at 3 ug/ml by AO/BE staining; assay type: functional, cell-based
HL-60 [7] = assay: Induction of apoptosis in human HL60 cells assessed as increase in DNA double strand breaks after 24 hrs by Comet assay; assay type: functional, cell-based
How it was run: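 Neutral comet assay on HL-60 cells treated for 24 h at 6. Electrophoresis in 100 mM Tris/300 mM sodium acetate, pH 8.5, after 60 min equilibration, then 60 min at 0.5 V/cm. Damage index was scored visually. Vehicle was 0.1% DMSO.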

HL-60 [8] = assay: Induction of apoptosis in human HL60 cells assessed as increase in DNA damage by Comet assay; assay type: functional, cell-based; settings: TDE = time-dependent effect; how it was run: as §2
HL-60 [9] = assay: Induction of apoptosis in human HL60 cells assessed as increase in DNA damage after 24 hrs by Comet assay; assay type: functional, cell-based; how it was run: as §2

Compound	IC50 (SF-295) [µg/mL]	Activity (HL-60 [1])	Activity (HL-60 [2])	Activity (HL-60 [3])	IC50 (HL-60 [4]) [µg/mL]	Activity (HL-60 [5])	IC50 (MDA-MB-435) [µg/mL]	IC50 (PBMC) [µg/mL]	Activity (HL-60 [6])	Activity (HL-60 [7])	Activity (HL-60 [8])	Activity (HL-60 [9])
CCCCCCCCCCCCC/C=C/c1cccc(OC)c1C(=O)OC	12.8 (≈ 34.3 µM)	Active	Dose-dependent effect	Active	9.96 (≈ 26.6 µM)	Active	3.31 (≈ 8.84 µM)	19.8 (≈ 52.9 µM)	–	–	–	–
CCCCCCCCCCCCCC(=O)C1OC(=O)c2c(OC)cccc21 (racemic)	10.1 (≈ 26.9 µM)	Active	Dose-dependent effect	–	3.24 (≈ 8.65 µM)	inactive	8.7 (≈ 23.2 µM)	14.5 (≈ 38.7 µM)	Active	Active	tde	Dose-dependent effect
CCCCCCCCCCCCCC(O)C1OC(=O)c2c(OC)cccc21 (racemic)	> 25	Active	–	Active	21 (≈ 55.8 µM)	Active	12.3 (≈ 32.6 µM)	> 25	–	–	–	–
CCCCCCCCCCCCCCC(Br)c1cccc(OC)c1C(=O)OC (stereo unspecified)	> 25	–	–	–	> 25	–	> 25	> 25	–	–	–	–
COc1cccc2c1C(=O)c1c(O)c3c(c(O)c1C2=O)C[C@@](O)(C(=O)CO)C[C@@H]3O[C@H]1C[C@H](N)[C@H](O)[C@H](C)O1 [DOXORUBICIN]	0.04 (≈ 0.0736 µM)	–	–	–	–	–	0.03 (≈ 0.0552 µM)	–	–	–	–	–
CCCCCCCCCCCCCCCc1cccc(OC)c1C(=O)OC	> 25	–	–	–	> 25	–	> 25	> 25	–	–	–	–

From ChEMBL document CHEMBL1208680, “Synthesis and cytotoxicity screening of substituted isobenzofuranones designed from anacardic acids” (Eur J Med Chem, 2010)
